Test results: ChEMBL document CHEMBL1914326, “Synthesis and anticonvulsant properties of new acetamide derivatives of phthalimide, and its saturated cyclohexane and norbornene analogs” (Eur J Med Chem, 2011)
Calls of active or inactive are those of the source. No cut-off for these calls is given here.

Columns and labels:
Mus musculus [1] = test: Neurotoxicity in ip dosed CF1 albino mouse assessed as minimum dose required to cause tremors after 0.5 hrs by rotarod test; type: toxicity, organism-based; details: in vivo
Mus musculus [2] = test: Anticonvulsant activity in CF1 albino mouse assessed as protection against subcutaneous pentylenetetrazole-induced seizures at 300 mg/kg, ip after 0.5 hrs; type: functional, organism-based; design: dose 300 mg/kg
How it was run: (§1)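 Male CF-1 mice in groups of eight were dosed i.p. at 30, 100 or 300 mg/kg in 0.5% methylcellulose/water. At 0.5 and 4 h, pentylenetetrazole 85 mg/kg (CD97 dose) was given s.c. This dose produces clonic seizures lasting at least 5 s. The minimum protective dose was recorded, with a top dose of 300 mg/kg.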

Mus musculus [3] = test: Neurotoxicity in CF1 albino mouse assessed as motor impairment at 300 mg/kg, ip after 4 hrs by rotarod test; type: toxicity, organism-based; design: dose 300 mg/kg, route intraperitoneal; details: in vivo
How it was run: (§2)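 Acute neurotoxicity was scored on the minimal motor impairment rotorod test in male CF-1 mice. Animals in groups of eight were dosed i.p. at 30, 100 or 300 mg/kg in 0.5% methylcellulose/water and examined at 0.5 and 4 h. Untreated controls keep their balance on the rod for a prolonged time. The minimum dose causing impairment was recorded.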

Mus musculus [4] = test: Anticonvulsant activity in CF1 albino mouse assessed as protection against subcutaneous pentylenetetrazole-induced seizures at 300 mg/kg, ip after 4 hrs; type: functional, organism-based; design: dose 300 mg/kg; how it was run: as §1
Mus musculus [5] = test: Anticonvulsant activity in CF1 albino mouse assessed as protection against maximal electroshock at 300 mg/kg, ip after 0.5 hrs; type: functional, organism-based; design: dose 300 mg/kg
How it was run: (§3)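 Male albino CF-1 mice in groups of eight received i.p. doses of 30, 100 and 300 mg/kg, suspended in 0.5% methylcellulose/water. Maximal electroshock seizures were tested at 0.5 and 4 h, with one additional 0.25 h reading at 100 mg/kg. The minimum dose giving protection was recorded. A dash means no activity at 300 mg/kg.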

Mus musculus [6] = test: Anticonvulsant activity in CF1 albino mouse assessed as protection against maximal electroshock at 300 mg/kg, ip after 4 hrs; type: functional, organism-based; design: dose 300 mg/kg; how it was run: as §3
Rattus norvegicus [7] = test: Anticonvulsant activity in Sprague-Dawley albino rat assessed as protection against maximal electroshock at 30 mg/kg, po after 1 hr; type: functional
How it was run: (§4)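 Male Sprague-Dawley rats in groups of four received 30 mg/kg p.o. as a suspension in 0.5% methylcellulose/water. Maximal electroshock seizure protection was scored at 0.25, 0.5, 1, 2 and 4 h and reported as rats protected/rats tested.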

Rattus norvegicus [8] = test: Anticonvulsant activity in Sprague-Dawley albino rat assessed as protection against maximal electroshock at 30 mg/kg, po after 4 hrs; type: functional; how it was run: as §4
Rattus norvegicus [9] = test: Anticonvulsant activity in Sprague-Dawley albino rat assessed as protection against maximal electroshock at 30 mg/kg, po after 0.25 hrs; type: functional; how it was run: as §4
Mus musculus [10] = test: Anticonvulsant activity in CF1 albino mouse assessed as protection against maximal electroshock at 100 mg/kg, ip after 0.25 hrs; type: functional, organism-based; design: dose 100 mg/kg; how it was run: as §3
Rattus norvegicus [11] = test: Neurotoxicity in Sprague-Dawley albino rat assessed as motor impairment at 30 mg/kg, po by rotarod test; type: toxicity, organism-based; design: dose 30 mg/kg, route oral; details: in vivo
How it was run: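 Male Sprague-Dawley rats in groups of four were given 30 mg/kg orally in 0.5% methylcellulose/water. Motor impairment was then assessed on the standardized minimal motor impairment rotorod test.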

Mus musculus [12] = test: Anticonvulsant activity in ip dosed CF1 albino mouse assessed as protection against maximal electroshock after 0.5 hrs; type: functional; details: read-out: MED; how it was run: as §3
Rattus norvegicus [13] = test: Anticonvulsant activity in Sprague-Dawley albino rat assessed as protection against maximal electroshock at 30 mg/kg, po after 2 hrs; type: functional; how it was run: as §4
Mus musculus [14] = test: Anticonvulsant activity in ip dosed CF1 albino mouse assessed as protection against maximal electroshock after 4 hrs; type: functional; details: read-out: MED; how it was run: as §3
Rattus norvegicus [15] = test: Anticonvulsant activity in Sprague-Dawley albino rat assessed as protection against maximal electroshock at 30 mg/kg, po after 0.5 hrs; type: functional; how it was run: as §4
Mus musculus [16] = test: Neurotoxicity in CF1 albino mouse assessed as motor impairment at 300 mg/kg, ip after 0.5 hrs by rotarod test; type: toxicity, organism-based; design: dose 300 mg/kg, route intraperitoneal; details: in vivo; how it was run: as §2
Mus musculus [17] = test: Neurotoxicity in CF1 albino mouse assessed as unable to grasp rotarod at 300 mg/kg, ip after 0.5 hrs by rotarod test; type: toxicity, organism-based; design: dose 300 mg/kg, route intraperitoneal; details: in vivo; how it was run: as §2
Mus musculus [18] = test: Neurotoxicity in CF1 albino mouse assessed as unable to grasp rotarod at 300 mg/kg, ip after 4 hrs by rotarod test; type: toxicity, organism-based; design: dose 300 mg/kg, route intraperitoneal; details: in vivo; how it was run: as §2

Compound | Activity (Mus musculus [1]) | Activity (Mus musculus [2]) | Activity (Mus musculus [3]) | Activity (Mus musculus [4]) | Activity (Mus musculus [5]) | Activity (Mus musculus [6]) | Activity (Rattus norvegicus [7]) [%] | Activity (Rattus norvegicus [8]) [%] | Activity (Rattus norvegicus [9]) [%] | Activity (Mus musculus [10]) | Activity (Rattus norvegicus [11]) | minimal effective dose (Mus musculus [12]) [mg/kg] | Activity (Rattus norvegicus [13]) [%] | minimal effective dose (Mus musculus [14]) [mg/kg] | Activity (Rattus norvegicus [15]) [%] | Activity (Mus musculus [16]) | Activity (Mus musculus [17]) | Activity (Mus musculus [18])
O=C(CN1C(=O)C2CCCCC2C1=O)N1CCN(c2cccc(Cl)c2Cl)CC1 (stereo not given) | Toxic | inactive | Non-toxic | inactive | inactive | inactive |  |  |  |  |  |  |  |  |  |  |  | 
O=C(CN1C(=O)C2CCCCC2C1=O)N1CCN(c2ccc(F)cc2)CC1 (stereo not given) |  | inactive | Non-toxic | inactive |  |  | 25 | 0 | 0 | Active | Non-toxic | 300 | 0 | 300 | 50 | Non-toxic |  | 
O=C(CN1C(=O)c2ccccc2C1=O)N1CCOCC1 |  | inactive |  | inactive |  |  |  |  |  |  |  | 100 |  | 100 |  |  | Toxic | Toxic
